Assay results as given in ChEMBL document CHEMBL3751676, “Combating P-glycoprotein-mediated multidrug resistance with 10-O-phenyl dihydroartemisinin ethers in MCF-7 cells” (Eur J Med Chem, 2016).

What was measured:
[1] = system: MCF7; test: Antiproliferative activity against human MCF7 cells after 96 hrs by MTT assay; format: functional; settings: MCF7, 96 h
Procedure, shortened: (§1)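 MTT: cells seeded at 1.5-4.0 × 10^4 cells/mL and incubated overnight at 37 C, then exposed to 5-9 concentrations (DMSO stocks diluted in growth medium; final DMSO ≤0.5%) for 96 h. MTT added at 0.5 mg/mL for a further 4 h at 37 C and the formazan dissolved. Inhibition calculated relative to control; GI50 estimated by curve fitting; 3-5 repeats, mean ± SD.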

[2] = Antiproliferative activity against human MCF7/ADR cells after 96 hrs by MTT assay; format: functional; settings: NCI/ADR-RES; procedure, shortened: as §1
[3] = system: NCI/ADR-RES; test: Selectivity index, ratio of GI50 for human MCF7 cells to GI50 for human MCF7/ADR cells; format: functional
[4] = molecular target: T1, MDR1 (ABCB1) (Homo sapiens, UniProt P08183); test: Activity at MDR1 (unknown origin) expressed in MDCK cells assessed as permeability across apical to basolateral after 90 mins by LC-MS/MS analysis; format: ADME, cell-based
[5] = molecular target: T1, MDR1 (ABCB1); test: Activity at MDR1 (unknown origin) expressed in MDCK cells assessed as permeability across basolateral to apical after 90 mins by LC-MS/MS analysis; format: ADME, cell-based
[6] = Permeability across apical to basolateral side in MDCK cells after 90 mins by LC-MS/MS analysis; format: ADME, cell-based, Canis lupus familiaris; settings: dog
Procedure, shortened: (§2)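 Wild-type MDCK cells on Transwell filters. Transport was run in HBSS pH 7.4 at 37 °C in A-B and B-A directions, and plates were separated after 90 min incubation. Efflux ratio is Papp(B-A)/Papp(A-B). Papp is reported as "<" when receiver concentrations were below the quantitation limit.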

[7] = Permeability across basolateral to apical side in MDCK cells after 90 mins by LC-MS/MS analysis; format: ADME, cell-based, Canis lupus familiaris; settings: dog; procedure, shortened: as §2
[8] = molecular target: T1, MDR1 (ABCB1); test: Activity at MDR1 (unknown origin) expressed in MDCK cells assessed as efflux ratio of permeability across basolateral to apical side over apical to basolateral side; format: ADME, cell-based
[9] = Efflux ratio of permeability across basolateral to apical side over apical to basolateral side in MDCK cells; format: ADME, cell-based, Canis lupus familiaris; settings: dog; procedure, shortened: as §2

T1 sequence (P08183 whole entry): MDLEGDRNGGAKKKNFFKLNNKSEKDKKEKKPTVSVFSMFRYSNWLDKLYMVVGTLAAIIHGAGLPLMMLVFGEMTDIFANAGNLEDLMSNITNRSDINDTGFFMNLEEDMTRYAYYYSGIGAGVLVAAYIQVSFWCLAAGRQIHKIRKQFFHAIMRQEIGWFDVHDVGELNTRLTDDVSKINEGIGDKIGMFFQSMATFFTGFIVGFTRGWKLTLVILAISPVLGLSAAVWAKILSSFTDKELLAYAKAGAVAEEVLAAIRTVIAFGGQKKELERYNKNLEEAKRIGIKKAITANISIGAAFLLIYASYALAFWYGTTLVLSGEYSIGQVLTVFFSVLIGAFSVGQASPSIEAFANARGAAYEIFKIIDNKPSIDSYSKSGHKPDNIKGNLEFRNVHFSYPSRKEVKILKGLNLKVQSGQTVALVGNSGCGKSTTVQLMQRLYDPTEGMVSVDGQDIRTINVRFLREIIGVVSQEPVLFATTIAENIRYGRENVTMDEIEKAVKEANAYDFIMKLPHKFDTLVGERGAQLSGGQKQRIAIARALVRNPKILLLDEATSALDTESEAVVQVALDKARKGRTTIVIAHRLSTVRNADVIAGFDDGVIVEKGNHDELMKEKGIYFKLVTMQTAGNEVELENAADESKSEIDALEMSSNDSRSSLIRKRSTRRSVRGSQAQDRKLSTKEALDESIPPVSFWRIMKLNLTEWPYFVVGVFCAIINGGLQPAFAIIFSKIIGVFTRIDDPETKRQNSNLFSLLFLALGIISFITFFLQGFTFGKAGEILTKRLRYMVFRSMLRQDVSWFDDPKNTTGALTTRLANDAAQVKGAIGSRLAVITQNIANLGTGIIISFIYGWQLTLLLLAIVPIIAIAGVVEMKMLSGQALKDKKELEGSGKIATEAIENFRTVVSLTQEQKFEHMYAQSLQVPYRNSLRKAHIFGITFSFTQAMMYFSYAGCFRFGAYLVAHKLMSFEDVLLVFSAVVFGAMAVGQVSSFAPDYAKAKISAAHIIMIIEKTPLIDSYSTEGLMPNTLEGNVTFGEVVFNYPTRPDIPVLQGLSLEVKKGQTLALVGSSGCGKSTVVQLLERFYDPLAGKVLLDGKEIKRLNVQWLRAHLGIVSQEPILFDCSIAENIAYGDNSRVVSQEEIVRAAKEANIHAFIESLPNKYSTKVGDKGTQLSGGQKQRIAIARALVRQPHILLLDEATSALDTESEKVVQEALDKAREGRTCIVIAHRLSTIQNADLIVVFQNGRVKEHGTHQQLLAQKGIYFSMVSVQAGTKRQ

Row | Papp A→B at 1.5 h [4] [×10⁻⁶ cm/s] | Papp B→A at 1.5 h [5] [×10⁻⁶ cm/s] | Papp A→B at 1.5 h [6] [×10⁻⁶ cm/s] | Papp B→A at 1.5 h [7] [×10⁻⁶ cm/s] | efflux ratio [8] | efflux ratio [9] | SMILES | GI50 [1] [nM] | GI50 [2] [nM] | RatioGI50 [3]
1 |  |  |  |  |  |  | C[C@H]1[C@@H](Oc2ccc(/C=C/C(=O)N3CCN(c4ccccc4)CC3)cc2)O[C@@H]2O[C@@]3(C)CC[C@H]4[C@H](C)CC[C@@H]1[C@@]24OO3 | 110 | 51 | 2.16
2 |  |  |  |  |  |  | C[C@H]1[C@@H](Oc2ccc(CC(=O)N3CCN(c4ccc(F)cc4)CC3)cc2)O[C@@H]2O[C@@]3(C)CC[C@H]4[C@H](C)CC[C@@H]1[C@@]24OO3 | 290 | 44 | 7.11
3 | 22.2 | 23.7 | 24.3 | 18.5 | 1.07 | 0.76 | COCCc1ccc(OCC(O)CNC(C)C)cc1 (configuration not stated) [METOPROLOL] |  |  | 
4 |  |  |  |  |  |  | C[C@H]1[C@@H](Oc2ccc(CN3CCN(c4ccccc4)CC3)cc2)O[C@@H]2O[C@@]3(C)CC[C@H]4[C@H](C)CC[C@@H]1[C@@]24OO3 | 240 | 21 | 11.43
5 |  |  |  |  |  |  | COc1ccccc1N1CCN(Cc2ccc(O[C@H]3O[C@@H]4O[C@@]5(C)CC[C@H]6[C@H](C)CC[C@@H]([C@H]3C)[C@@]46OO5)cc2)CC1 | 580 | 150 | 3.87
6 |  |  |  |  |  |  | COc1cccc2c1C(=O)c1c(O)c3c(c(O)c1C2=O)C[C@@](O)(C(=O)CO)C[C@@H]3O[C@H]1C[C@H](N)[C@H](O)[C@H](C)O1.Cl [DOXORUBICIN HYDROCHLORIDE] | 54 | 520 | 0.1
7 | 4.37 | 34.1 | 9.98 | 23.4 | 7.81 | 2.34 | C=C[C@H]1C[N@@]2CC[C@H]1C[C@@H]2[C@@H](O)c1ccnc2ccc(OC)cc12 [QUINIDINE] |  |  | 
8 | 28 | 24.9 | 31.4 | 25.1 | 0.89 | 0.8 | C[C@H]1[C@@H](O)O[C@@H]2O[C@@]3(C)CC[C@H]4[C@H](C)CC[C@@H]1[C@@]24OO3 [ARTENIMOL] | 33200 | 3320 | 10
9 |  |  |  |  |  |  | C[C@H]1[C@@H](Oc2ccc(CN3CCN(c4cccc(C(F)(F)F)c4)CC3)cc2)O[C@@H]2O[C@@]3(C)CC[C@H]4[C@H](C)CC[C@@H]1[C@@]24OO3 | 220 | 33 | 6.67
10 |  |  |  |  |  |  | COc1ccccc1N1CCN(C(=O)/C=C/c2ccc(O[C@H]3O[C@@H]4O[C@@]5(C)CC[C@H]6[C@H](C)CC[C@@H]([C@H]3C)[C@@]46OO5)cc2)CC1 | 140 | 31 | 4.52
